Compounds with a hit are over-represented: about 2.2% of the library has one in this group of screens.
FLuc inhib CS = firefly luciferase enzyme inhibitors, primary screen, artefact control for luciferase-based inhibitor screens, biochemical, luminescence, ATPLite; inhibition, % at 10 µM; 10 min; Luciferin 4-monooxygenase (Photinus pyralis), P08659; 200,000 compounds, 1.5% hits;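 active = inhibition above about 50% when tested at 10 µM, limit read from the data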
Target sequence (P08659 whole entry, looked up): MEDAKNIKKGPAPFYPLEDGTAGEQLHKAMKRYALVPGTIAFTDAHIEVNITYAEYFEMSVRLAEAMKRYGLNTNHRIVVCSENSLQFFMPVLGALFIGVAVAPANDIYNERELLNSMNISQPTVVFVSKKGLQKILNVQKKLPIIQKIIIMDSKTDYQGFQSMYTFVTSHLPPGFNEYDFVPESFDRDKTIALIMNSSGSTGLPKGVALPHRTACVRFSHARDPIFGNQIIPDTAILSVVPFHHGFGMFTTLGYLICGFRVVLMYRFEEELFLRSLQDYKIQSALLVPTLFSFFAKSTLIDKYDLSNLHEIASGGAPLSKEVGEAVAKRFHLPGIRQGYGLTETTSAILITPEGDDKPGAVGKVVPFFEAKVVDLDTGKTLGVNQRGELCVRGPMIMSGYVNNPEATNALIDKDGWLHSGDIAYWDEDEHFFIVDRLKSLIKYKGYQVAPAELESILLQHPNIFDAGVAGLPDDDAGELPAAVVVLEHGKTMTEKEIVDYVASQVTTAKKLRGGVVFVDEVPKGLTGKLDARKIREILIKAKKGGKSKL
APP 5'UTR act = activators of APP 5'UTR luciferase reporter, primary screen, SH-SY5Y cells. activation, % at 2 µM. SH-SY5Y APP 5'UTR luciferase reporter, luminescence; zero percent = DMSO vehicle wells. 190,000 compounds, 1% hits;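 active = activation above a set limit, based on mean plus 3 SD of controls, cut at about 140% in these data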
NF-kB expr up = activators of NF-kB expression in neurons, primary screen, cell-based, HTS; human neuronal cells, NF-kB reporter expression; hits give high values; fold change at 12.5 µM; 190,000 compounds, 1.6% hits; AID 1239, 2008; in the data active = fold change above about 3.3
FLuc act counter = FLuc activators, initial screening, artefact control for FLuc-dependent activation tests, biochemical, ATPlite luminescence | Luciferin 4-monooxygenase (Photinus pyralis), P08659 | ATPlite luciferase biochemical, 10 min; 0 = ATP-free wells, 1 = DMSO control | activation factor at 10 µM | 200,000 tested, under 10 active | AID 1027, 2008;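 active = luciferase activation factor, scaled between plate controls, of at least 2 with compound at 10 µM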
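Material: Luciferase/luciferin reagent mix; Doses: test compounds dosed from 2 mM stocks in 100% DMSO; Schedule: 10 min incubation after luciferase reagent addition, room temperature; Measured by: luminescence from luciferase reaction; Read-out: luminescence gain marking luciferase activators.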
TRAIL sens C8 = viability loss with TRAIL in NB7+C8 cells, primary screen, TRAIL sensitizer project, cell-based, ATPlite luminescence | inhibition (viability loss, TRAIL sensitization), % at 10 µM | 360,000 compounds, 1% hits | AID 624354, 2012;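 active = compounds causing at least 50% loss of cell viability in the single-dose screen, relative to plate controls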
PPC-1+TRAIL kill = compounds killing PPC-1 cancer cells with TRAIL present, primary screen, TRAIL potentiator project, ATPLite luminescence, uHTS. PPC-1 cells + TRAIL, ATPLite viability luminescence. cell killing (% activity), % at 4 µM or 5 µM. 220,000 compounds, 0.41% hits;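 active = cell killing above 50% in the first pass at 4 µM, then a duplicate retest at 5 µM averaging 50% or more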;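 also: plate controls were cells with TRAIL plus DMSO for no effect and medium-only wells lacking cells for full effect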
Starred values were filed as active, the others as inactive; ! = repeats disagree.

Screening Cc1ccnc(NC(=O)c2ccc(Br)s2)c1 returned TRAIL sens C8 55*.
For COc1cccc(C(=O)NC2=NCCS2)c1 the results were FLuc inhib CS 52*, APP 5'UTR act 126, NF-kB expr up 3.2, FLuc act counter 0.5, TRAIL sens C8 24 and PPC-1+TRAIL kill 22.
Screening COc1ccc2c(c1)CC/C(=C\Nc1ccc3c(c1)OCO3)C2=O returned FLuc inhib CS 68*, APP 5'UTR act 31, NF-kB expr up 3.8*, FLuc act counter 0.3, TRAIL sens C8 52* and PPC-1+TRAIL kill 13.
For COc1ccc2nc(SCC(=O)N3CC(=O)Nc4ccccc43)c(C#N)cc2c1 the results were FLuc inhib CS -4, APP 5'UTR act -59, NF-kB expr up 0.43, FLuc act counter 1, TRAIL sens C8 -3 and PPC-1+TRAIL kill 17.
Screening COc1ccc(S(=O)(=O)Nc2ccccc2)cc1 returned TRAIL sens C8 22.
`Cc1cccc(CS(=O)(=O)c2ncc(Cl)c(C(=O)Nc3c(C)cccc3C)n2)c1` gave TRAIL sens C8 29.
For O=C(OCc1ccc(COC(=O)c2cccnc2Cl)cc1)c1cccnc1Cl the results were FLuc inhib CS -10, APP 5'UTR act -5, NF-kB expr up 0.86, FLuc act counter 1.1, TRAIL sens C8 1 and PPC-1+TRAIL kill 2.
Screening COCCn1c(C)cc(C(=O)Cn2nc(C(=O)O)c3ccccc3c2=O)c1C returned FLuc inhib CS 91*, APP 5'UTR act 44, NF-kB expr up 1.7, FLuc act counter 0.1, TRAIL sens C8 64* and PPC-1+TRAIL kill 17.
`COc1ccc(C(=O)CN2C(=O)c3ccccc3S2(=O)=O)cc1Br` gave TRAIL sens C8 20.
`COc1cccc(OCC(O)CN2CCN(C)CC2)c1` (stereo unspecified) gave TRAIL sens C8 -8.
For S=c1[nH]nc(-c2cc3c(s2)-c2ccccc2CC3)o1 the results were FLuc inhib CS 9, APP 5'UTR act 24, NF-kB expr up 1.6, FLuc act counter 0.9, TRAIL sens C8 -12 and PPC-1+TRAIL kill 21.
For COc1ccc(-c2nn(-c3ccccc3)cc2C(=O)O)cc1OC the results were FLuc inhib CS 82*, APP 5'UTR act 7, NF-kB expr up 1.2, FLuc act counter 0.2, TRAIL sens C8 6 and PPC-1+TRAIL kill 8.
For CC(NCC(=O)Nc1ccccc1C(=O)NC1CC1)c1ccc(S(C)(=O)=O)cc1 (stereo unspecified) the results were TRAIL sens C8 -7.
`CCN(CC)S(=O)(=O)c1ccc(C)c(C(=O)Oc2cccc(-c3cnc4ccccc4n3)c2)c1` gave FLuc inhib CS -1, APP 5'UTR act 96, NF-kB expr up 1.3, FLuc act counter 1, TRAIL sens C8 8 and PPC-1+TRAIL kill 8.
`Cn1c(-c2ccc(Br)o2)nc2ccccc21` gave FLuc inhib CS 83*, APP 5'UTR act 135, NF-kB expr up 4.5*, FLuc act counter 0.2, TRAIL sens C8 52* and PPC-1+TRAIL kill 10.
`CCCN1CCN(CC(=O)Nc2nncs2)CC1` gave TRAIL sens C8 -2.
`O=C(N/N=C/c1ccc[nH]1)c1c[nH]c2ccccc12` gave TRAIL sens C8 78*.
For CCC(Oc1ccc(C)c(C)c1)C(=O)N1CCCN(C)CC1 (stereo unspecified) the results were TRAIL sens C8 -22.
Screening COc1ccc(C(=O)NNC(=S)NC(=O)/C=C/c2cccs2)cc1 returned FLuc inhib CS 49, APP 5'UTR act -34, NF-kB expr up 1.2, FLuc act counter 0.5 and TRAIL sens C8 54*.
Screening Cc1ccc(OCC(=O)Nc2ccccc2[N+](=O)[O-])c(Br)c1 returned FLuc inhib CS 27, APP 5'UTR act 154*, NF-kB expr up 5.7*, FLuc act counter 0.7, TRAIL sens C8 14 and PPC-1+TRAIL kill 14.
Screening O=C1CCOc2cc(OCc3ccccc3)ccc21 returned FLuc inhib CS 34, APP 5'UTR act 118, NF-kB expr up 6.3*, FLuc act counter 0.7, TRAIL sens C8 6 and PPC-1+TRAIL kill 15.
For Cc1ccc(NC(=O)COC(=O)c2cccc(C)c2[N+](=O)[O-])cc1S(=O)(=O)N1CCCCC1 the results were TRAIL sens C8 7.
Screening O=C1C(F)=CC(COC(c2ccccc2)(c2ccccc2)c2ccccc2)OC1n1cc(F)c(=O)[nH]c1=O (stereo unspecified) returned TRAIL sens C8 89*.
Cc1ccc(N/N=C(\C#N)C(=O)c2ccsc2)cc1 was read as TRAIL sens C8 9 and PPC-1+TRAIL kill 15.
Cc1cc(O)c(/C=N/Nc2ccc(F)cc2)c(=O)o1 was read as FLuc inhib CS 68*, APP 5'UTR act 10, NF-kB expr up 0.98, FLuc act counter 0.3, TRAIL sens C8 -3 and PPC-1+TRAIL kill 8.
COc1ccccc1CNCCS(=O)(=O)NCc1ccccc1 was read as TRAIL sens C8 -8.
For Cc1cccc(N=C/C(C(=O)C(F)(F)F)=C(\O)c2ccco2)c1 the results were FLuc inhib CS 24, APP 5'UTR act 128, NF-kB expr up 4.8*, FLuc act counter 0.8, TRAIL sens C8 -2 and PPC-1+TRAIL kill 11.
CC(C)C(=O)Nc1ccc(NC(=O)c2ccccn2)cn1 was read as FLuc inhib CS 67*, APP 5'UTR act 101, NF-kB expr up 1.9, FLuc act counter 0.3, TRAIL sens C8 48* and PPC-1+TRAIL kill 20.
For O=C(N/N=C/c1ccccc1)c1n[nH]c2c1CCCC2 the results were FLuc inhib CS 75*, APP 5'UTR act 105, NF-kB expr up 1, FLuc act counter 0.3, TRAIL sens C8 28 and PPC-1+TRAIL kill 41.
Cc1cc(/C=N/NC(=O)C(O)(c2ccccc2)c2ccccc2)c(C)n1-c1ccccc1 was read as FLuc inhib CS -1, APP 5'UTR act 6, NF-kB expr up 0.81, FLuc act counter 1, TRAIL sens C8 -4 and PPC-1+TRAIL kill 18.
Screening O=C(CCc1nnc(COc2ccccc2)o1)NCc1ccc(Cl)s1 returned FLuc inhib CS -8, APP 5'UTR act -14, NF-kB expr up 1, FLuc act counter 1.1, TRAIL sens C8 -9 and PPC-1+TRAIL kill 3.
Screening CNS(=O)(=O)c1cc(-c2nnc(N3CCOCC3)c3ccccc23)ccc1C returned TRAIL sens C8 7.
`COC(=O)c1sc(NC(=S)NC(=O)c2cccc(C)c2)nc1C` gave FLuc inhib CS 50, APP 5'UTR act 29, NF-kB expr up 0.86, FLuc act counter 0.5, TRAIL sens C8 51* and PPC-1+TRAIL kill 13.
For COc1ccc(CCC2(C)OCC(CCCCO)O2)cc1 (stereo unspecified) the results were TRAIL sens C8 -5.
Screening Cc1cc(Br)cn2c(Cc3ccccc3)c(-c3ccc(F)cc3)nc12 returned TRAIL sens C8 -4.
Screening Cc1ccc(N2C(=O)c3ccccc3C2Nc2ccccc2F)nc1 (stereo unspecified) returned FLuc inhib CS 0, APP 5'UTR act -10, NF-kB expr up 1.2, FLuc act counter 1, TRAIL sens C8 12 and PPC-1+TRAIL kill -3.
`O=C(Oc1ccc2ccccc2c1Cl)N1CCCCCC1` gave FLuc inhib CS 47, APP 5'UTR act 133, NF-kB expr up 5.1*, FLuc act counter 0.5, TRAIL sens C8 53* and PPC-1+TRAIL kill 17.
